Measurements from ChEMBL document CHEMBL1125288, “Structure-activity relationships of 1-[(2-hydroxyethoxy)methyl]-6-(phenylthio)thymine analogues: effect of substitutions at the C-6 phenyl ring and at the C-5 position on anti-HIV-1 activity” (J Med Chem, 1992).

Columns and labels:
[1] = Concentration required to achieve 50% protection of MT-4 cells against the cytopathic effect of HIV-1.; type: functional, cell-based; settings: Homo sapiens, MT4
Summary of the method: (§1)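 MT-4 cells at 1 × 10^6 cells/mL were infected with HIV-1 (HTLV-IIIB) or HIV-2 (LAV-2ROD) at an MOI of 0.02 (virus titrated as CCID50 in MT-4). Cells were plated immediately onto serial compound dilutions from DMSO stocks of 50 mM or higher. After 4 days at 37 °C, viable cells were counted by MTT.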

[2] = Concentration required inhibit HIV-1 (HTLV-IIIb strain) replication in PBL(peripheral blood lymphocytes) cells.; type: functional, cell-based; settings: Homo sapiens
Summary of the method: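 Phytohemagglutinin-stimulated PBL at 1 × 10^6 cells/mL were infected with HIV-1 HTLV-IIIB at an MOI of 0.2 and cultured at 37 °C with varied compound concentrations. On day 4 cells were subcultured 1:5 into fresh medium with compound. On day 7, p24 antigen in the supernatant was measured by sandwich ELISA, and EC50 was derived.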

[3] = Concentration of compound required to reduce the viability of mock-infected PBL(peripheral blood lymphocytes) cells. by 50%; type: functional; settings: Homo sapiens
MT4 = assay: Concentration required to reduce the viability of mock-infected MT-4 cells by 50%.; type: functional; settings: Homo sapiens
Summary of the method: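 Mock-infected MT-4 cells were run in parallel with the antiviral assay: 1 × 10^6 cells/mL, serial compound dilutions, 4 days at 37 °C.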

[4] = Concentration of compound required to reduce the viability of mock-infected HIV-2 (LAV-2ROD)/MT-4 cells by 50%; type: functional; settings: Homo sapiens, MT4
Summary of the method: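 Mock-infected MT-4 cells, run in parallel with the HIV-2 LAV-2ROD antiviral assay. Cells at 1 × 10^6 cells/mL were plated into wells holding serial compound dilutions, with DMSO stocks at 50 mM or higher. After 4 days at 37 °C, viable cells were counted by the MTT method.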

[5] = Concentration required inhibit HIV-2 (LAV-2ROD)replication in MT-4 cells.; type: functional, cell-based; settings: Homo sapiens, MT4; summary of the method: as §1

| Compound | EC50 [1] [µM] | EC50 [2] [µM] | CC50 [3] [µM] | CC50 (MT4) [µM] | CC50 [4] [µM] | EC50 [5] [µM] |
| --- | --- | --- | --- | --- | --- | --- |
| Cc1c(Sc2ccccc2)n(COCCO)c(=O)[nH]c1=O [HEPT] | 7 | 7.9 | 640 | 743 | 740 | > 250 |
| CCc1c(Sc2ccccc2)n(COCCO)c(=O)[nH]c1=O | 0.12 | 0.19 | 108 | 400 | 400 | > 400 |
| Cc1c(Sc2ccc([N+](=O)[O-])cc2)n(COCCO)c(=O)[nH]c1=O | > 190 | – | – | 190 | – | – |
| Cc1c(Sc2ccc(C#N)cc2)n(COCCO)c(=O)[nH]c1=O | > 250 | – | – | > 250 | – | – |
| Cc1cc(C)cc(Sc2c(C(C)C)c(=O)[nH]c(=O)n2COCCO)c1 | – | – | – | 128 | – | – |
| Cc1c(Sc2ccccc2[N+](=O)[O-])n(COCCO)c(=O)[nH]c1=O | 140 | – | – | > 250 | – | – |
| Cc1c(Sc2cccc([N+](=O)[O-])c2)n(COCCO)c(=O)[nH]c1=O | 34 | – | – | 170 | – | – |
| COC(=O)c1cccc(Sc2c(C)c(=O)[nH]c(=O)n2COCCO)c1 | 7.9 | – | – | 221 | – | – |
| Cc1cc(C)cc(Sc2c(C)c(=O)[nH]c(=O)n2COCCO)c1 | – | – | – | 243 | – | – |
| CC(C)c1c(Sc2ccccc2)n(COCCO)c(=O)[nH]c1=O | 0.063 | – | – | 231 | – | – |
| Cc1c(Sc2cccc(C(C)(C)C)c2)n(COCCO)c(=O)[nH]c1=O | 12 | – | – | 75 | – | – |
| COc1ccccc1Sc1c(C)c(=O)[nH]c(=O)n1COCCO | 19 | – | – | > 250 | – | – |
| CCc1cccc(Sc2c(C)c(=O)[nH]c(=O)n2COCCO)c1 | 2.7 | – | – | 181 | – | – |
| Cc1c(Sc2cccc(C(=O)O)c2)n(COCCO)c(=O)[nH]c1=O | > 352 | – | – | 352 | – | – |
| Cc1ccccc1Sc1c(C)c(=O)[nH]c(=O)n1COCCO | 71 | – | – | > 250 | – | – |
| Cc1c(Sc2cccc(C(N)=O)c2)n(COCCO)c(=O)[nH]c1=O | > 306 | – | – | 306 | – | – |
| CC(=O)c1ccc(Sc2c(C)c(=O)[nH]c(=O)n2COCCO)cc1 | > 110 | – | – | 110 | – | – |
| O=C(Nc1ccccc1)c1c(Sc2ccccc2)n(COCCO)c(=O)[nH]c1=O | > 18 | – | – | 18 | – | – |
| Cc1cn([C@H]2C[C@H](N=[N+]=[N-])[C@@H](CO)O2)c(=O)[nH]c1=O [ZIDOVUDINE] | 0.006 | – | – | 7.8 | – | – |
| COc1ccc(Sc2c(C)c(=O)[nH]c(=O)n2COCCO)cc1 | > 250 | – | – | > 250 | – | – |
| COC(=O)c1c(Sc2ccccc2)n(COCCO)c(=O)[nH]c1=O | > 6.6 | – | – | 6.6 | – | – |
| Cc1c(Sc2ccccc2)n(COCCO)c(=S)[nH]c1=O | 0.98 | – | – | 123 | – | – |
| CC(=O)c1cccc(Sc2c(C)c(=O)[nH]c(=O)n2COCCO)c1 | 7.3 | – | – | 228 | – | – |
| Cc1cc(C)cc(Sc2c(C)c(=O)[nH]c(=S)n2COCCO)c1 | 0.22 | – | – | 172 | – | – |
| Cc1c(Sc2cccc(C(F)(F)F)c2)n(COCCO)c(=O)[nH]c1=O | 45 | – | – | 196 | – | – |
| CCCc1c(Sc2ccccc2)n(COCCO)c(=O)[nH]c1=O | 3.4 | – | – | 244 | – | – |
| CCc1c(Sc2cc(C)cc(C)c2)n(COCCO)c(=O)[nH]c1=O | – | – | – | 149 | – | – |
| C=CCc1c(Sc2ccccc2)n(COCCO)c(=O)[nH]c1=O | 2.5 | – | – | 183 | – | – |

Continued, in another order:

| EC50 [1] [µM] | Compound | EC50 [2] [µM] | CC50 [3] [µM] | CC50 (MT4) [µM] | CC50 [4] [µM] | EC50 [5] [µM] |
| --- | --- | --- | --- | --- | --- | --- |
| > 250 | Cc1c(Sc2ccc(Cl)cc2)n(COCCO)c(=O)[nH]c1=O | – | – | > 250 | – | – |
| 3.3 | Cc1c(Sc2cccc(F)c2)n(COCCO)c(=O)[nH]c1=O | – | – | 282 | – | – |
| > 250 | Cc1c(Sc2ccc(F)cc2)n(COCCO)c(=O)[nH]c1=O | – | – | > 250 | – | – |
| > 292 | Cc1c(Sc2cccc(CO)c2)n(COCCO)c(=O)[nH]c1=O | – | – | 292 | – | – |
| > 277 | Cc1c(Sc2ccc(O)cc2)n(COCCO)c(=O)[nH]c1=O | – | – | 277 | – | – |
| > 130 | Cc1c(Sc2ccccc2Cl)n(COCCO)c(=O)[nH]c1=O | – | – | 130 | – | – |
| 2.6 | Cc1cccc(Sc2c(C)c(=O)[nH]c(=O)n2COCCO)c1 | – | – | 420 | – | – |
| 1.3 | Cc1c(Sc2cc(Cl)cc(Cl)c2)n(COCCO)c(=O)[nH]c1=O | – | – | 130 | – | – |
| 10 | Cc1c(Sc2cccc(C#N)c2)n(COCCO)c(=O)[nH]c1=O | – | – | 234 | – | – |
| 13 | Cc1c(Sc2cccc(Cl)c2)n(COCCO)c(=O)[nH]c1=O | – | – | 210 | – | – |
| 10 | Cc1c(Sc2cccc(I)c2)n(COCCO)c(=O)[nH]c1=O | – | – | 106 | – | – |
| 82 | Cc1c(Sc2cccc(O)c2)n(COCCO)c(=O)[nH]c1=O | – | – | 446 | – | – |
| 5.7 | Cc1c(Sc2cccc(Br)c2)n(COCCO)c(=O)[nH]c1=O | – | – | 141 | – | – |
| 220 | Cc1ccc(Sc2c(C)c(=O)[nH]c(=O)n2COCCO)cc1 | – | – | > 250 | – | – |
| 0.014 | CCc1c(Sc2cc(Cl)cc(Cl)c2)n(COCCO)c(=O)[nH]c1=O | – | – | 51 | – | – |
| 22 | COc1cccc(Sc2c(C)c(=O)[nH]c(=O)n2COCCO)c1 | – | – | > 250 | – | – |
